Assay [1] can be described thus: Induction of supercoiled double-stranded plasmid DNA strand (unknown origin) cleavage at 250 uM after 3 to 15 hrs using ethidium bromide staining by agarose gel electrophoresis. Put shortly: (§1)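 Supercoiled plasmid DNA (30 μM bp) incubated 3–15 h at 37 °C in sodium phosphate buffer (50 mM, pH 7) with 10% v/v acetonitrile. Final concentrations: compound 250 μM, 2-mercaptoethanol 375 μM where added. Catalase (100 μg/mL) added before compound where used. Forms I and II resolved on 0.9% agarose gel (80 V, 3 h, 1x TAE), stained with ethidium bromide, visualized by UV and quantified by image analysis. Breaks per plasmid S = −ln f1, f1 = fraction form I.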

A short description of assay [2]: Induction of oxidative supercoiled double-stranded plasmid DNA strand (unknown origin) cleavage at 250 uM after 3 to 15 hrs using ethidium bromide staining by agarose gel electrophoresis in presence of 375 uM 2-mercaptoethanol and catalase. In a few lines: as §1
A short description of assay [3]: Induction of oxidative supercoiled double-stranded plasmid DNA strand (unknown origin) cleavage at 250 uM after 3 to 15 hrs using ethidium bromide staining by agarose gel electrophoresis in presence of 375 uM 2-mercaptoethanol. In a few lines:
as §1

Among the data in ChEMBL document CHEMBL2311375, “Synthesis and characterization of a small analogue of the anticancer natural product leinamycin” (Bioorg Med Chem, 2013) are Activity values, retold here.

Calls of active or inactive are those of the source. No cut-off for these calls is given here.

As for `CC(C)=CCCC1(C)CC(=O)S[S+]1[O-]` (configuration not stated), the result in assay [1] and in assay [2] was inactive. Moreover, the result in assay [3] was Active.
Consider `O=c1s[s+]([O-])c2ccccc12` (configuration not stated), for which the outcome in assay [1] and in assay [2] was inactive. In addition, the outcome in assay [3] was Active.
Turning to `CC(C)=CCCC1(C)CC(=O)S[S+]1[O-]` (mixture of isomers), the outcome in assay [1] and in assay [2] was inactive. Further, the result in assay [3] was Active.
Consider `CC(C)=CCCC1(C)CC(=O)S[S+]1[O-]` (single isomer, unassigned), for which the outcome in assay [1] and in assay [2] was inactive. Also, in assay [3], the outcome was Active.
